Experimental data from ChEMBL document CHEMBL2321834 (J Med Chem, 2013).
pIC50: −log10 of the molar value.

Experiments:
[1] = target: T1, 17-beta-hydroxysteroid dehydrogenase type 2 (Homo sapiens) (UniProt P37059); settings: Placenta, Microsomal, at 1 µM
T1 sequence (whole entry): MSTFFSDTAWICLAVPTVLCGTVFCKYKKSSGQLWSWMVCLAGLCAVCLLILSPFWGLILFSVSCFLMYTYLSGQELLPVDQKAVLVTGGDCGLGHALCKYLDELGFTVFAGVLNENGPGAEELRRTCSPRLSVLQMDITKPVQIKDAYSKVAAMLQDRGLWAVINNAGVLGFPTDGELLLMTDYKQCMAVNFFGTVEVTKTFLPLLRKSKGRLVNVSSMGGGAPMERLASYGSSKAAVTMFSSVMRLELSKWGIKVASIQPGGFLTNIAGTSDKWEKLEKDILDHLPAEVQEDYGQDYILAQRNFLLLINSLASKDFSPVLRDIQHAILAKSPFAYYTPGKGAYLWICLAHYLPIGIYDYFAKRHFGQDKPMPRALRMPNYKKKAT

Homo sapiens = species on record: Homo sapiens; assay: Selectivity ratio of IC50 for 17beta-HSD1 in human placental microsomal fraction to IC50 for 17beta-HSD2 in human placental microsomal fraction; assay type: microsomes; settings: Microsome
[2] = target: T2, Aldo-keto reductase family 1 member C3 (Homo sapiens) (UniProt P42330); assay: Inhibition of human recombinant 17beta-HSD5 expressed in Escherichia coli using [1,2,6,7-3H]A-dione as substrate at 1 uM by scintillation counting analysis
T2 sequence (whole entry): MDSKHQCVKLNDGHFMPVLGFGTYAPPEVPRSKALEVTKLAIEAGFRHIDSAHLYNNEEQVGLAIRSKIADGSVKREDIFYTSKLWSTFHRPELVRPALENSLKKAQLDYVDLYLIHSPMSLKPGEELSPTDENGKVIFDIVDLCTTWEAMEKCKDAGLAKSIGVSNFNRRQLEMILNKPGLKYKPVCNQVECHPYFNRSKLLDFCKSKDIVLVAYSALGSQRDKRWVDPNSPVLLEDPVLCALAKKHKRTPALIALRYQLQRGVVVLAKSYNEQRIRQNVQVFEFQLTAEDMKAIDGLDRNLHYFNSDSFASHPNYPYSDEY

[3] = target: 11-beta-hydroxysteroid dehydrogenase 1 (Homo sapiens, UniProt P28845); assay: Inhibition of human recombinant 11beta-HSD1 expressed in HEK293 cell using [1,2-3H]Cortisone as substrate after 10 mins by scintillation counting analysis; assay type: cell-based
11-beta-hydroxysteroid dehydrogenase 1, sequence (P28845 whole entry): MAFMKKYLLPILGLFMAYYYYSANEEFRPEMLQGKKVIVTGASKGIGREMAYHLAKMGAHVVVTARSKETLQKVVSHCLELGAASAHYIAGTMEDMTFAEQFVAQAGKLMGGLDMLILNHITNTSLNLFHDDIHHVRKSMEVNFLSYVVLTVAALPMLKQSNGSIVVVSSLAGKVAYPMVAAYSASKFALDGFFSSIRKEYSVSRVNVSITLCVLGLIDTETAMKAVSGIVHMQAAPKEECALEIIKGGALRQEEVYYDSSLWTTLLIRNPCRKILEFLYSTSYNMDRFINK

[4] = target: T3, 17-beta-hydroxysteroid dehydrogenase type 2 (Homo sapiens, UniProt P37059); assay: Inhibition of 17beta-HSD2 in human MDA-MB-231 cells using [3H]E2 as substrate after 6 hrs by HPLC analysis; assay type: cell-based
T3 sequence (P37059 whole entry): T1 sequence (whole entry)

[5] = target: T4, Estrogen receptor (Homo sapiens) (UniProt P03372); assay: Displacement of [3H]E2 from human recombinant ERalpha after 1 hr by scintillation counting analysis relative to E2
T4 sequence (whole entry): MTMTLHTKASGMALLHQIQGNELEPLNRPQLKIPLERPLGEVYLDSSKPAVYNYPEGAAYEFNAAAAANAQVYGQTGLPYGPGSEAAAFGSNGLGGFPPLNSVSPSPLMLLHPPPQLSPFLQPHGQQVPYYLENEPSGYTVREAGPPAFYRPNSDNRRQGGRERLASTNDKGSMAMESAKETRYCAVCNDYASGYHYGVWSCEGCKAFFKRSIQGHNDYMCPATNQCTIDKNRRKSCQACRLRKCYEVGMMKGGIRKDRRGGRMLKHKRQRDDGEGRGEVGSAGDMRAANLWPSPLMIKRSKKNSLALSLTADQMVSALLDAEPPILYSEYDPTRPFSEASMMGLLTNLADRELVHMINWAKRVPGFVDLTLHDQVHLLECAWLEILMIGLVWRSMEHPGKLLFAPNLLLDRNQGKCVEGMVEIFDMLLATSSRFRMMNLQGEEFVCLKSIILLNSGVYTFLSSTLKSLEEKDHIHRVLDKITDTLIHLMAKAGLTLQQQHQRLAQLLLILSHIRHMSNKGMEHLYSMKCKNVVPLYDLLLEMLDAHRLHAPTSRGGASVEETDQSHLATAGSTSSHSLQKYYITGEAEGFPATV
Outline: (§1)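 Competitive binding assay against ERα and ERβ, with E2 as internal reference.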

[6] = target: Estrogen receptor beta (Homo sapiens) (UniProt Q92731); assay: Displacement of [3H]E2 from human recombinant ERbeta after 1 hr by scintillation counting analysis relative to E2
Estrogen receptor beta (Homo sapiens), sequence (Q92731 whole entry): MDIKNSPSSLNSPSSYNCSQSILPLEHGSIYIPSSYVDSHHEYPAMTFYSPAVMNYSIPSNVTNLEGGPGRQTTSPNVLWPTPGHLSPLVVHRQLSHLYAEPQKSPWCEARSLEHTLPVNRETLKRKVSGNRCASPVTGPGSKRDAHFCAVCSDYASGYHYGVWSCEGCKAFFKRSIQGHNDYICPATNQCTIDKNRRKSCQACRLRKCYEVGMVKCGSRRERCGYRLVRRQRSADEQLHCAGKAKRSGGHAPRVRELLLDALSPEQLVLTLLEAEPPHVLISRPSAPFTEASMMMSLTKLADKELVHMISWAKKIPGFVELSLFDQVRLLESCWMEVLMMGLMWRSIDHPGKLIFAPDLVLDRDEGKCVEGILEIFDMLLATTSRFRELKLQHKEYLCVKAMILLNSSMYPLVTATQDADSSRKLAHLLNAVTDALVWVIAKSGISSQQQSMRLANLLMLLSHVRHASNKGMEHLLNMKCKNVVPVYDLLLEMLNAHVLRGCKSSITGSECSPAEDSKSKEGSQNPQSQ
Outline: as §1

Row | SMILES | inhibition [1] [%] | Ratio IC50 (Homo sapiens) | inhibition [2] [%] | pIC50 [3] | pIC50 [4] | RBA [5] [%] | RBA [6] [%]
1 | COc1cccc(-c2ccc(C(=O)N(C)Cc3cccc(O)c3)s2)c1F | 89 | 73 | 33 | 6.00 |  |  | 
2 | COc1cccc(N(C)C(=O)c2ccc(-c3cccc(OC)c3F)s2)c1 | 93 |  | 26 |  | 6.98 | < 0.1 | < 0.1
